Active and inactive are the calls of the source. The calls are words filed in the database; no cut-off is given here.
Experiments:
[1] = tested on: THP-1; assay: Growth inhibition of human THP1 cells after 72 hrs by Cell Titer 96 aqueous one solution assay; type: functional
Procedure, shortened: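 Cells were grown in RPMI with 10% FBS, 2 mM L-glutamine and penicillin/streptomycin. They were seeded at 10,000 cells/well in round-bottom plates and exposed to compounds for 72 h (eight concentrations, six replicates). Cell Titer 96 AQueous One reagent was then added for 3 h at 37 °C and absorbance was read at 492 nm. Values are means, n = 6.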

[2] = tested on: HaCaT; assay: Induction of apoptosis in human HaCaT cells after 12 hrs by electron microscopy; type: functional, cell-based
[3] = tested on: HaCaT; assay: Induction of apoptosis in human HaCaT cells assessed as late phase apoptotic/necrotic cells at 446 uM after 9 hrs by AnnexinV-FITC/propidium iodide based FACS flow cytometry; type: functional
Procedure, shortened: (§1)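 HaCaT cells at 10^6 cells/ml were attached overnight and exposed to vehicle, 111.6, 223.2 or 446 µM for 9 h. Cells were then trypsinized, washed in ice-cold PBS and stained with Annexin V-FITC/PI. FACScan analysis used FL1/FL2, 10,000 events per sample, scatter gating, and quadrants set with single-stain controls. Runs were in triplicate and results are means of two experiments.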

[4] = tested on: HaCaT; assay: Induction of apoptosis in human HaCaT cells assessed as viable cells at 223.2 uM after 9 hrs by AnnexinV-FITC/propidium iodide based FACS flow cytometry; type: functional; settings: read-out: Activity; procedure, shortened: as §1
[5] = Growth inhibition of HPV-16 transformed human CCD-1106 cells after 72 hrs by neutral red uptake assay; type: functional; settings: CCD-1106, 72 h
Procedure, shortened: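 Neutral red uptake assay over 72 h. Cells were seeded at 10,000 cells/well and attached overnight, then exposed to eight concentrations with six replicates (DMSO <1%). CCD-1106 were grown in keratinocyte SFM with supplements. HaCaT were grown in DMEM with 10% FBS and 2 mM L-glutamine. NHEK (pooled adult) were grown in keratinocyte growth medium with supplement. Values are means, n = 6, against the untreated control.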

[6] = tested on: HaCaT; assay: Induction of apoptosis in human HaCaT cells assessed as viable cells at 111.6 uM after 9 hrs by AnnexinV-FITC/propidium iodide based FACS flow cytometry; type: functional; settings: read-out: Activity; procedure, shortened: as §1
[7] = target: Epidermal growth factor receptor (Homo sapiens) (UniProt P00533); assay: Inhibition of EGFR-mediated p38 phosphorylation in HPV-16 transformed human CCD-1106 cells at 116.8 uM after 30 mins by densitometric analysis; type: cell-based
Procedure, shortened: (§2)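 CCD-1106 cells were treated with compound for 30 min at 37 °C, then stimulated with EGF. Lysates were separated by SDS-PAGE, blotted to nitrocellulose and blocked in 3% BSA/NaTT. Blots were probed with p-ERK (E-4) or p-p38 (D-8) antibodies, detected by ECL and quantified by densitometry.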

[8] = tested on: HaCaT; assay: Induction of apoptosis in human HaCaT cells assessed as early phase apoptotic cells at 111.6 uM after 9 hrs by AnnexinV-FITC/propidium iodide based FACS flow cytometry; type: functional; procedure, shortened: as §1
[9] = target: Epidermal growth factor receptor (Homo sapiens) (UniProt P00533); assay: Inhibition of phosphorylated EGFR dimerization in HPV-16 transformed human CCD-1106 cells at 126.7 uM after 30 mins by densitometric analysis; type: cell-based
Procedure, shortened: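 CCD-1106 cells were exposed to compounds for 30 min at 37 °C, then stimulated with EGF 50 ng/mL for 10 min. They were cross-linked with 2 mM BS3 for 30 min at room temperature and quenched with Tris (pH 7.5). Lysates were run on SDS-PAGE and immunoblotted for phospho-EGFR (Tyr1173) and total EGFR. The ~340 kDa dimer band was quantified by densitometry against the no-inhibitor control.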

[10] = tested on: HaCaT; assay: Cytotoxicity against human HaCaT cells assessed as cell viability after 24 hrs by MTT assay; type: functional; settings: read-out: LD50 (the source's name)
Procedure, shortened: (§3)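 Cells were plated at 10,000/well, attached overnight, and exposed 6 or 24 h to eight drug concentrations with six in-plate replicates (DMSO <1%). MTT (0.5 mg/ml in PBS) was added for 2 h at 37 °C, then dissolved in 90% isopropanol/10% DMSO, and A590 was read. Values were corrected against untreated controls. LD₅₀ is reported as mean ± S.E.M., n = 3.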

[11] = Growth inhibition of HPV-16 transformed human CCD-1106 cells after 72 hrs by MTT assay; type: functional; settings: CCD-1106, 72 h
Procedure, shortened: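 Cells were seeded at 10,000 cells/well in keratinocyte serum-free medium with L-glutamine, bovine pituitary extract and EGF, at 37 °C under 5% CO2, and attached overnight. Eight drug concentrations were run with six in-plate replicates, DMSO <1%, for 72 h. MTT (0.5 mg/ml) was added for 2 h, formazan was dissolved in 90% isopropanol/10% DMSO and A590 was read. Growth is expressed relative to the untreated control.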

[12] = tested on: HaCaT; assay: Induction of apoptosis in human HaCaT cells assessed as activation of caspase 3/7 at 56 to 446 uM after 12 hrs; type: functional, cell-based
Procedure, shortened: (§4)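 HaCaT cells were seeded at 10,000 cells/0.2 ml/well, attached overnight and exposed to compound (56–446 µM) for 12 h. Caspase-3/7 activity was measured with the Apo-ONE homogeneous kit, fluorescence 499/521 nm, in triplicate, with medium-only background wells. MTT viability was run in parallel. Results are means of two experiments, t-test against control.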

[13] = Cytotoxicity against HPV-16 transformed human CCD-1106 cells assessed as LDH release after 24 hrs by CYTOX-96 assay; type: functional; settings: CCD-1106, 24 h, read-out: LD50 (the source's name)
Procedure, shortened: (§5)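 LDH release was read with the CytoTox 96 kit following the kit protocol after 6 or 24 h drug exposure. Cells were seeded at 10,000/well and attached overnight. Eight concentrations were run with six in-plate replicates; DMSO was <1% in all wells, with medium-only blanks. LD₅₀ is reported as mean ± S.E.M., n = 6. CCD-1106 were grown in supplemented keratinocyte SFM; HaCaT in DMEM/10% FBS.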

[14] = tested on: HaCaT; assay: Induction of necrosis in human HaCaT cells after 12 hrs by electron microscopy; type: functional, cell-based
[15] = tested on: HaCaT; assay: Induction of apoptosis in human HaCaT cells assessed as activation of caspase 3/7 at 55.8 uM after 12 hrs; type: functional, cell-based; procedure, shortened: as §4
[16] = Cytotoxicity against HPV-16 transformed human CCD-1106 cells assessed as cell viability after 24 hrs by MTT assay; type: functional; settings: CCD-1106, 24 h, read-out: LD50 (the source's name); procedure, shortened: as §3
[17] = tested on: HaCaT; assay: Cytotoxicity against human HaCaT cells assessed as LDH release after 6 hrs by CYTOX-96 assay; type: functional; settings: read-out: LD50 (the source's name); procedure, shortened: as §5
[18] = Cytotoxicity against HPV-16 transformed human CCD-1106 cells assessed as cell viability after 6 hrs by MTT assay; type: functional; settings: CCD-1106, 6 h, read-out: LD50 (the source's name); procedure, shortened: as §3
[19] = target: Epidermal growth factor receptor (Homo sapiens) (UniProt P00533); assay: Inhibition of EGFR-mediated ERK1 phosphorylation in HPV-16 transformed human CCD-1106 cells at 116.8 uM after 30 mins by densitometric analysis; type: cell-based; procedure, shortened: as §2
[20] = tested on: HaCaT; assay: Induction of apoptosis in human HaCaT cells assessed as late phase apoptotic/necrotic cells at 223.2 uM after 9 hrs by AnnexinV-FITC/propidium iodide based FACS flow cytometry; type: functional; procedure, shortened: as §1
[21] = tested on: HaCaT; assay: Induction of apoptosis in human HaCaT cells assessed as viable cells at 446 uM after 9 hrs by AnnexinV-FITC/propidium iodide based FACS flow cytometry; type: functional; settings: read-out: Activity; procedure, shortened: as §1

Epidermal growth factor receptor (Homo sapiens), sequence (P00533 whole entry): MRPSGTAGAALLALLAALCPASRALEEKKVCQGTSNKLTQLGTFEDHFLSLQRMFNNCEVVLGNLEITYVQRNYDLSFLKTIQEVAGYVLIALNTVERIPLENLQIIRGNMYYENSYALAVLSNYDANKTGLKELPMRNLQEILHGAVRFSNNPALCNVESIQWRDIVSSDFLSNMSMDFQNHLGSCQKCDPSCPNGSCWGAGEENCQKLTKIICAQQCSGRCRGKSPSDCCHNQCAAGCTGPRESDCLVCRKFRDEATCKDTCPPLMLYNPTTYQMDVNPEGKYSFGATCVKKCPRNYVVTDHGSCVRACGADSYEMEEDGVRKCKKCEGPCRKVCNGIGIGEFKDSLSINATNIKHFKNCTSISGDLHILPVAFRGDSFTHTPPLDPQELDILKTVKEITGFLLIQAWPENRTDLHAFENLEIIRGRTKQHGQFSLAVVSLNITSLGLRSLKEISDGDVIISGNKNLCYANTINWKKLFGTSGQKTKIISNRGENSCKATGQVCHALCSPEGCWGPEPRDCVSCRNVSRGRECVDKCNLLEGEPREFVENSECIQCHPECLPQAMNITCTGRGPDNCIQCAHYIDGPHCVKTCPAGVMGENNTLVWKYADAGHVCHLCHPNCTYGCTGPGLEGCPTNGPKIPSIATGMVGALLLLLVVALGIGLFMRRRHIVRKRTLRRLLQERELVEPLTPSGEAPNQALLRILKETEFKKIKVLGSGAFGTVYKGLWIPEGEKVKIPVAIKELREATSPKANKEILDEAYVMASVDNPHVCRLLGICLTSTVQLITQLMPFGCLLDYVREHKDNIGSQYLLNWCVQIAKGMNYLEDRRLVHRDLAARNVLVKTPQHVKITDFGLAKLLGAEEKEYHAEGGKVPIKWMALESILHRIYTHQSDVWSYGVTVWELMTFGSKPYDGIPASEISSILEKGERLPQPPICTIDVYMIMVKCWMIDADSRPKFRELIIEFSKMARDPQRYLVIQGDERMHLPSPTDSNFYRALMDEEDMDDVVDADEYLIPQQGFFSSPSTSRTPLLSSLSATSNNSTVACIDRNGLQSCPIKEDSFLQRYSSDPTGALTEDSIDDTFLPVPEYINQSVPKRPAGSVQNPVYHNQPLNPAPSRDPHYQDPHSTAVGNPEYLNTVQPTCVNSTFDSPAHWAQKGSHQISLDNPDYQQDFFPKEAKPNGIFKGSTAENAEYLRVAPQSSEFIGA

Question: Which “growth inhibition (GI)” value [1] does the source give for `CCOc1cc(/C=N\Nc2nc3c(c(=O)n(C)c(=O)n3C)n2Cc2ccccc2)ccc1O` here?
Answer: Dose-dependent effect

Question: What about the GI50 ([1]; THP-1, 72 h) of the same molecule?
Answer: 36 µM

Question: What about the Activity [2] of the same molecule?
Answer: Active

Question: What about the Activity [3] of the same molecule?
Answer: 15%

Question: And the viability at 223.2 µM [4]?
Answer: 73%

Question: What about the GI50 [5] of the same molecule?
Answer: 9 µM

Question: What about the viability at 111.6 µM [6] of the same molecule?
Answer: 82%

Question: And the inhibition [7]?
Answer: 11%

Question: And the Activity [8]?
Answer: 12%

Question: What about the inhibition [9] of the same molecule?
Answer: 37%

Question: What about the CC50 [10] of the same molecule?
Answer: 446 µM

Question: What about the GI50 ([11]; read-out: GI50) of the same molecule?
Answer: 2.69 µM

Question: And the GI50 ([11]; read-out: pGI50 (converted))?
Answer: 2.69 µM

Question: And the Activity [12]?
Answer: Active

Question: And the CC50 [13]?
Answer: > 446 µM

Question: What about the Activity [14] of the same molecule?
Answer: inactive

Question: And the Activity [15]?
Answer: Active

Question: What about the CC50 [16] of the same molecule?
Answer: 112 µM

Question: And the CC50 [17]?
Answer: 446 µM

Question: What about the CC50 [18] of the same molecule?
Answer: 234 µM

Question: And the inhibition [19]?
Answer: 39%

Question: What about the Activity [20] of the same molecule?
Answer: 10%

Question: And the viability at 446 µM [21]?
Answer: 61%
